{"source": "PubChem BioAssay AID686939", "about": "(The Scripps Research Institute Molecular Screening Center, 2013)", "note": "The campaign covered roughly 3,500 compounds. About 1,400 (40%) were called active.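 How the source made its calls: active means activation above the solvent-only control well mean plus 3 SD, averaged across control plates (cut at about 5.2% in these data); inactive means the rest.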 So high a share suggests a set chosen from earlier hits. A selection follows."}
{"assay": "GAL4-VP16 luciferase reporter activation, counter-screen for SMARCA2 (BRM) activator project, cell-based, pG5luc, luminescence, high throughput (AID 686939)", "settings": "HEK293 GAL4-VP16 pG5luc reporter, at 9.1 µM, hits give high values, scaled: DMSO wells 0%, SAHA wells 100%", "summary_of_the_method": "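Assay system – HEK293 GAL4-VP16 luciferase reporter cells · Input – 2,500 cells per well · Detection – One-Glo luciferase luminescence · Control set – DMSO wells as low control, SAHA wells as high control · Measure – percent activation scaled between DMSO (0%) and SAHA (100%) control medians · Times – 24 h compound treatment at 37 °C, 15 min detection incubation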"}
{"smiles": "CC1(C(=O)NS(=O)(=O)C2CC2)CCCN(C(=O)CSc2ccccc2)C1", "note": "(stereo not drawn)", "activation": "-0.05% (inactive)"}
{"smiles": "COc1ccc(C(=O)N/N=c2\\oc3ccccc3cc2C(N)=O)cc1", "activation": "2.08% (inactive)"}
{"smiles": "COC(=O)c1sc(-c2ccc(C(C)(C)C)cc2)cc1NC(=O)/C=C/C(=O)O", "activation": "4.46% (inactive)"}
{"smiles": "CN(C)CCNC(=O)c1ccc(Cl)c2cc3ccccc3nc12", "activation": "10.7% (active)"}
{"smiles": "CCOc1cc(NC(=S)NCCCOC)c(OCC)cc1NC(=O)c1ccco1", "activation": "-0.82% (inactive)"}
{"smiles": "Cc1ccc(S(=O)(=O)NC(C)C(=O)NCc2ccc(Cl)cc2)cc1", "note": "(stereo not drawn)", "activation": "-0.12% (inactive)"}
{"smiles": "O=C(c1cc(-c2ccc(O)cc2)on1)N1CCOCC1", "activation": "6.96% (active)"}
{"smiles": "Cc1ccnc(Nc2nc3ccccc3s2)n1", "activation": "3.74% (inactive)"}
{"smiles": "O=C(NCc1ccccn1)c1cnc2sccn2c1=O", "activation": "2.95% (inactive)"}
{"smiles": "CC(C)CCNC(=O)c1ccc2c(Cl)c3c(nc2c1)CCC3", "activation": "9.88% (active)"}
{"smiles": "O=C(CCCCCn1c(=S)[nH]c2ccsc2c1=O)NC1CCCCC1", "activation": "-0.19% (inactive)"}
{"smiles": "COc1ccc(-c2cc3ncccc3cn2)cc1", "activation": "9.76% (active)"}
{"smiles": "CCCCc1ccc(NC(=S)N2CCCC(CO)C2)cc1", "note": "(stereo not drawn)", "activation": "10.3% (active)"}
{"smiles": "O=C(O)c1ccc(COc2c(F)c(F)cc(F)c2F)o1", "activation": "-0.39% (inactive)"}
{"smiles": "Cn1c(-c2ccc(F)cc2)cc2onc(-c3ccccc3Cl)c2c1=O", "activation": "9.37% (active)"}
{"smiles": "CCOC(=O)c1sc2nc(CSc3ccccc3)[nH]c(=O)c2c1C", "activation": "0.23% (inactive)"}
{"smiles": "O=c1c2c(nc3n1CCCCC3)sc1c(O)cccc12", "activation": "6.75% (active)"}
{"smiles": "CCc1c(C)c2ccc(OC3CCCCC3=O)cc2oc1=O", "note": "(stereo not drawn)", "activation": "2.57% (inactive)"}
{"smiles": "CCC(C)N(C)C1CCN(C(=S)Nc2ccc(OC)cc2)CC1", "note": "(stereo not drawn)", "activation": "1.62% (inactive)"}
{"smiles": "Cn1cccc1/C=N/NC(=O)c1ccc(OC(F)(F)C(F)F)cc1", "activation": "3.99% (inactive)"}
{"smiles": "Cn1sc(=O)c2cc(S(=O)(=O)NC3CC3)ccc21", "activation": "1.24% (inactive)"}
{"smiles": "CCOc1cccc2c1OC1(CCCCC1)N1N=C(c3cccnc3)CC21", "note": "(stereo not drawn)", "activation": "0.45% (inactive)"}
{"smiles": "COc1ccc(N=C(C)c2sc3ccccc3c2O)cc1", "activation": "6.57% (active)"}
{"smiles": "Cc1cccc(CSc2ccc(-c3cccs3)nn2)c1", "activation": "3.46% (inactive)"}
{"smiles": "Cc1ccsc1-c1nc(CSCC(=O)NCCN2CCCC2)c(C)o1", "activation": "0.41% (inactive)"}
{"smiles": "CC(=O)c1ccc(NC(=O)c2sc3nc4n(c(=O)c3c2C)CCCCC4)cc1", "activation": "9.18% (active)"}
{"smiles": "CCc1cc2c(=O)c(-c3ccon3)c(N)oc2cc1OC", "activation": "5.65% (active)"}
{"smiles": "O=C1/C(=C\\c2ccc([N+](=O)[O-])cc2)CS(=O)(=O)C/C1=C/c1ccc([N+](=O)[O-])cc1", "activation": "-4.02% (inactive)"}
{"smiles": "C=CC(=O)OCCOCCOCCOCCOC(=O)C=C", "activation": "3.33% (inactive)"}
{"smiles": "CCOC(=O)C(C)n1cnc2c(nnn2-c2cccc(OC)c2)c1=O", "note": "(stereo not drawn)", "activation": "4.04% (inactive)"}
{"smiles": "NS(=O)(=O)c1ccccc1NC(=O)c1c(O)c2ccccc2[nH]c1=O", "activation": "14.3% (active)"}
{"smiles": "Cc1ccccc1C#CC1=CC(=O)CC(C)(C)C1", "activation": "1.83% (inactive)"}
{"smiles": "O=C(NCC1CCCO1)c1cc2c(s1)CCCC2", "note": "(stereo not drawn)", "activation": "10.9% (active)"}
{"smiles": "O=C(Nc1ccc(F)cc1)c1cc2c(s1)CCCC2", "activation": "10.8% (active)"}
{"smiles": "COc1ccc(Cn2c(C)c(C)c(C#N)c2NC(=O)Nc2ccc(F)cc2)cc1", "activation": "-0.19% (inactive)"}
{"smiles": "O=C(Cn1ncc(N2CCCC2)c(Br)c1=O)c1ccc(Cl)cc1", "activation": "5.53% (active)"}
{"smiles": "Cc1nnc(NC(=O)Cn2c(=O)sc3ccccc32)s1", "activation": "0.78% (inactive)"}
{"smiles": "Cc1cc(-n2cnc(-c3cn(C)nc3C)n2)no1", "activation": "2.79% (inactive)"}
{"smiles": "CC1(C)CC(=O)C=C(NCCCNC2CCCCC2)C1", "activation": "-0.02% (inactive)"}
{"smiles": "O=C(Nc1cccc([N+](=O)[O-])c1)N1CCc2ccccc2C1", "activation": "4.55% (inactive)"}
{"smiles": "COc1ccc(CC2c3cc(OC)c(OC)cc3CC[N+]2(C)CCC(=O)OCCCCCOC(=O)CC[N+]2(C)CCc3cc(OC)c(OC)cc3C2Cc2ccc(OC)c(OC)c2)cc1OC", "note": "(stereo not drawn)", "activation": "1.23% (inactive)"}
{"smiles": "COc1cccc(-c2nc3cc(C)ccc3o2)c1", "activation": "3.74% (inactive)"}
{"smiles": "FC(F)(F)c1cccc(-c2nc3ccccc3n2C(c2ccccc2)c2nc3ccccc3[nH]2)c1", "note": "(stereo not drawn)", "activation": "4.89% (inactive)"}
{"smiles": "COc1cccc(C(=O)Nc2nc3ccc(S(C)(=O)=O)cc3s2)c1", "activation": "5.21% (active)"}
{"smiles": "COc1cccc(OCCOc2cccc(/C=N/n3cnnc3)c2)c1", "activation": "6.43% (active)"}
{"smiles": "CN1CCN(CCCNC(=O)c2ccc(/C=C3\\Oc4ccccc4N(Cc4ccc(Cl)cc4)C3=O)cc2)CC1", "activation": "2.16% (inactive)"}
{"smiles": "C1=C(CCNc2ncnc3c2cnn3-c2ccccc2)CCCC1", "activation": "14.9% (active)"}
{"smiles": "CN(C)c1nc(=Nc2cccc(Cl)c2)ss1", "activation": "1.47% (inactive)"}
{"smiles": "CC(=O)Nc1cc(-c2ccc(N3CCN(C)CC3)cc2)cn2c(-c3ccc(F)cc3)cnc12", "activation": "1.59% (inactive)"}
{"smiles": "N#Cc1ccccc1NC(=O)c1cccc(COc2ccc(Cl)cc2Cl)c1", "activation": "21.9% (active)"}
{"smiles": "Cc1ccc(C(=O)NNC(=O)c2cccs2)cc1", "activation": "6.36% (active)"}
{"smiles": "COc1cccc(C(=O)Nc2cc3c(cc2Br)OCCCO3)c1", "activation": "9.44% (active)"}
{"smiles": "CCN(CC)CCNC(=O)c1ccc(NC(=O)c2cc(-c3ccncc3)nc3ccccc23)cc1", "activation": "1.61% (inactive)"}
{"smiles": "Cc1ccc(C(=O)CSc2ccccc2C(=O)O)cc1", "activation": "6.75% (active)"}
{"smiles": "O=C(c1cc(-c2ccccc2O)on1)N1CCCC1", "activation": "9.74% (active)"}
{"smiles": "COc1cc(CN2CCC(C(N)=O)CC2)ccc1OCc1ccccc1", "activation": "8.4% (active)"}
{"smiles": "Cc1cc(O)c(NC(=O)c2ccc(C)c([N+](=O)[O-])c2)cc1C", "activation": "7.82% (active)"}
{"smiles": "Cc1ccnc(NC(=O)C2CCN(S(=O)(=O)c3c(C)c(C)cc(C)c3C)CC2)c1", "activation": "1.57% (inactive)"}
{"smiles": "Cc1ccc(S(=O)(=O)c2c[nH]c3ccc(Cl)cc3c2=O)cc1", "activation": "-0.72% (inactive)"}
{"smiles": "CCc1ccc(NC2Nc3cc(C)nn3S2)cc1", "note": "(stereo not drawn)", "activation": "6.27% (active)"}
{"smiles": "CC(C)(C)C(=O)CSc1nc2ccccc2o1", "activation": "5.87% (active)"}
{"smiles": "Cc1ccc(-c2c(C)n([O-])c3c([n+]2=O)CCC3)cc1", "activation": "-0.96% (inactive)"}
{"smiles": "COc1cc(/C=N/NC(=O)c2ccccc2)ccc1OS(=O)(=O)c1ccccc1", "activation": "0.14% (inactive)"}
{"smiles": "Cn1c2ccc(F)cc2c2nnc(NN)nc21", "activation": "0.75% (inactive)"}
{"smiles": "CCC(=O)Nc1ccc2nn(-c3ccc(F)cc3)nc2c1", "activation": "7.66% (active)"}
{"smiles": "CCOC(=O)Nc1ccc(NC(=O)OCC)cc1", "activation": "2.67% (inactive)"}
{"smiles": "COc1ccccc1OCC(=O)O/N=C(\\N)c1ccccn1", "activation": "4.97% (inactive)"}
{"smiles": "Fc1ccc(CNc2nc3ccccc3n3nnnc23)cc1", "activation": "2.47% (inactive)"}
